Source: ChEMBL document CHEMBL1687785, “ampG gene of Pseudomonas aeruginosa and its role in β-lactamase expression” (2010)

Tests used:
[1] = molecular target: Beta-lactamase (Pseudomonas aeruginosa (strain ATCC 15692 / PAO1 / 1C / PRS 101 / LMG12228)) (UniProt P24735); assay: Activity of ampG deficient Pseudomonas aeruginosa PAK AmpC at 50 ug/ml assessed as nitrocefin substrate hydrolysis per mg of protein after 2 hrs by UV spectrophotometry
Summary of the method: (§1)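 P. aeruginosa cells induced 2 h with […] cefoxitin. Crude sonicated extracts assayed by UV spectrophotometry with 100 μM nitrocefin substrate. Specific activity is nmol nitrocefin hydrolyzed per min per mg protein at 30°C, with protein by BCA against BSA standard. Triplicate inductions, averaged.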

[2] = molecular target: Beta-lactamase (Pseudomonas aeruginosa (strain ATCC 15692 / PAO1 / 1C / PRS 101 / LMG12228)) (UniProt P24735); assay: Activity of ampG deficient Pseudomonas aeruginosa PAK AmpC harboring pZY0908 conferring resistance to gentamycin at 50 ug/ml assessed as nitrocefin substrate hydrolysis per mg of protein after 2 hrs by UV spectrophotometry; summary of the method: as §1
[3] = molecular target: Beta-lactamase (Pseudomonas aeruginosa (strain ATCC 15692 / PAO1 / 1C / PRS 101 / LMG12228)) (UniProt P24735); assay: Activity of ampG deficient Pseudomonas aeruginosa PAO1 AmpC at 50 ug/ml assessed as nitrocefin substrate hydrolysis per mg of protein after 2 hrs by UV spectrophotometry; summary of the method: as §1
[4] = molecular target: Beta-lactamase (Pseudomonas aeruginosa (strain ATCC 15692 / PAO1 / 1C / PRS 101 / LMG12228)) (UniProt P24735); assay: Activity of ampD, […], ampDh2 deficient Pseudomonas aeruginosa PAO1 AmpC at 50 ug/ml assessed as nitrocefin substrate hydrolysis per mg of protein after 2 hrs by UV spectrophotometry; summary of the method: as §1
[5] = molecular target: Beta-lactamase (Pseudomonas aeruginosa (strain ATCC 15692 / PAO1 / 1C / PRS 101 / LMG12228)) (UniProt P24735); assay: Activity of Pseudomonas aeruginosa PAO1 AmpC at 50 ug/ml assessed as nitrocefin substrate hydrolysis per mg of protein after 2 hrs by UV spectrophotometry; summary of the method: as §1
[6] = molecular target: Beta-lactamase (Pseudomonas aeruginosa (strain ATCC 15692 / PAO1 / 1C / PRS 101 / LMG12228)) (UniProt P24735); assay: Activity of Pseudomonas aeruginosa PAK AmpC at 50 ug/ml assessed as nitrocefin substrate hydrolysis per mg of protein after 2 hrs by UV spectrophotometry; summary of the method: as §1
[7] = molecular target: Beta-lactamase (Pseudomonas aeruginosa (strain ATCC 15692 / PAO1 / 1C / PRS 101 / LMG12228)) (UniProt P24735); assay: Activity of ampG deficient Pseudomonas aeruginosa PAK AmpC harboring pZY0901 conferring resistance to gentamycin at 50 ug/ml assessed as nitrocefin substrate hydrolysis per mg of protein after 2 hrs by UV spectrophotometry; summary of the method: as §1
[8] = molecular target: Beta-lactamase (Pseudomonas aeruginosa (strain ATCC 15692 / PAO1 / 1C / PRS 101 / LMG12228)) (UniProt P24735); assay: Activity of ampD, ampDh2, ampDh3 and ampG deficient Pseudomonas aeruginosa PAO1 AmpC at 50 ug/ml assessed as nitrocefin substrate hydrolysis per mg of protein after 2 hrs by UV spectrophotometry; summary of the method: as §1
[9] = molecular target: Beta-lactamase (Pseudomonas aeruginosa (strain ATCC 15692 / PAO1 / 1C / PRS 101 / LMG12228)) (UniProt P24735); assay: Activity of ampD, ampDh2, ampDh3 and ampG deficient Pseudomonas aeruginosa PAO1 AmpC harboring pZY0901 conferring resistance to gentamycin at 50 ug/ml assessed as nitrocefin substrate hydrolysis per mg of protein after 2 hrs by UV spectrophotometry; summary of the method: as §1
[10] = molecular target: Beta-lactamase (Pseudomonas aeruginosa (strain ATCC 15692 / PAO1 / 1C / PRS 101 / LMG12228)) (UniProt P24735); assay: Activity of Pseudomonas aeruginosa PAO1 AmpC assessed as nitrocefin hydrolyzed per mg of protein at 1 ug/ml by UV spectrophotometry
Summary of the method: (§2)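 P. aeruginosa cells induced 2 h with cefoxitin (1, 10 or 25 μg/ml; uninduced control). Crude extracts prepared by sonication. β-Lactamase measured by UV spectrophotometry with 100 μM nitrocefin as substrate. Specific activity given as nmol nitrocefin hydrolyzed per min per mg protein at 30°C, with protein by BCA against BSA standard. Triplicate inductions, averaged.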

[11] = molecular target: Beta-lactamase (Pseudomonas aeruginosa (strain ATCC 15692 / PAO1 / 1C / PRS 101 / LMG12228)) (UniProt P24735); assay: Activity of Pseudomonas aeruginosa PAO1 AmpC assessed as nitrocefin hydrolyzed per mg of protein at 10 ug/ml by UV spectrophotometry; summary of the method: as §2
[12] = molecular target: Beta-lactamase (Pseudomonas aeruginosa (strain ATCC 15692 / PAO1 / 1C / PRS 101 / LMG12228)) (UniProt P24735); assay: Activity of Pseudomonas aeruginosa PAO1 AmpC assessed as nitrocefin hydrolyzed per mg of protein at 25 ug/ml by UV spectrophotometry; summary of the method: as §2
[13] = molecular target: Beta-lactamase (Pseudomonas aeruginosa (strain ATCC 15692 / PAO1 / 1C / PRS 101 / LMG12228)) (UniProt P24735); assay: Activity of Pseudomonas aeruginosa PAK AmpC assessed as nitrocefin hydrolyzed per mg of protein at 1 ug/ml by UV spectrophotometry; summary of the method: as §2
[14] = molecular target: Beta-lactamase (Pseudomonas aeruginosa (strain ATCC 15692 / PAO1 / 1C / PRS 101 / LMG12228)) (UniProt P24735); assay: Activity of Pseudomonas aeruginosa PAK AmpC assessed as nitrocefin hydrolyzed per mg of protein at 10 ug/ml by UV spectrophotometry; summary of the method: as §2
[15] = molecular target: Beta-lactamase (Pseudomonas aeruginosa (strain ATCC 15692 / PAO1 / 1C / PRS 101 / LMG12228)) (UniProt P24735); assay: Activity of Pseudomonas aeruginosa PAK AmpC assessed as nitrocefin hydrolyzed per mg of protein at 25 ug/ml by UV spectrophotometry; summary of the method: as §2
[16] = molecular target: Beta-lactamase (Pseudomonas aeruginosa (strain ATCC 15692 / PAO1 / 1C / PRS 101 / LMG12228)) (UniProt P24735); assay: Activity of ampD, […], ampDh2 deficient Pseudomonas aeruginosa PAO1 AmpC assessed as nitrocefin hydrolyzed per mg of protein at 1 ug/ml by UV spectrophotometry; summary of the method: as §2
[17] = molecular target: Beta-lactamase (Pseudomonas aeruginosa (strain ATCC 15692 / PAO1 / 1C / PRS 101 / LMG12228)) (UniProt P24735); assay: Activity of ampD, […], ampDh2 deficient Pseudomonas aeruginosa PAO1 AmpC assessed as nitrocefin hydrolyzed per mg of protein at 10 ug/ml by UV spectrophotometry; summary of the method: as §2
[18] = molecular target: Beta-lactamase (Pseudomonas aeruginosa (strain ATCC 15692 / PAO1 / 1C / PRS 101 / LMG12228)) (UniProt P24735); assay: Activity of ampD, […], ampDh2 deficient Pseudomonas aeruginosa PAO1 AmpC assessed as nitrocefin hydrolyzed per mg of protein at 25 ug/ml by UV spectrophotometry; summary of the method: as §2
[19] = molecular target: Beta-lactamase (Pseudomonas aeruginosa (strain ATCC 15692 / PAO1 / 1C / PRS 101 / LMG12228)) (UniProt P24735); assay: Activity of ampG deficient Pseudomonas aeruginosa PAO1 AmpC assessed as nitrocefin hydrolyzed per mg of protein at 1 ug/ml by UV spectrophotometry; summary of the method: as §2
[20] = molecular target: Beta-lactamase (Pseudomonas aeruginosa (strain ATCC 15692 / PAO1 / 1C / PRS 101 / LMG12228)) (UniProt P24735); assay: Activity of ampG deficient Pseudomonas aeruginosa PAO1 AmpC assessed as nitrocefin hydrolyzed per mg of protein at 10 ug/ml by UV spectrophotometry; summary of the method: as §2
[21] = molecular target: Beta-lactamase (Pseudomonas aeruginosa (strain ATCC 15692 / PAO1 / 1C / PRS 101 / LMG12228)) (UniProt P24735); assay: Activity of ampG deficient Pseudomonas aeruginosa PAO1 AmpC assessed as nitrocefin hydrolyzed per mg of protein at 25 ug/ml by UV spectrophotometry; summary of the method: as §2
[22] = molecular target: Beta-lactamase (Pseudomonas aeruginosa (strain ATCC 15692 / PAO1 / 1C / PRS 101 / LMG12228)) (UniProt P24735); assay: Activity of ampD, […], ampDh2 and ampG deficient Pseudomonas aeruginosa PAO1 AmpC assessed as nitrocefin hydrolyzed per mg of protein at 25 ug/ml by UV spectrophotometry; summary of the method: as §2
[23] = molecular target: Beta-lactamase (Pseudomonas aeruginosa (strain ATCC 15692 / PAO1 / 1C / PRS 101 / LMG12228)) (UniProt P24735); assay: Activity of ampD, […], ampDh2 and ampG deficient Pseudomonas aeruginosa PAO1 AmpC assessed as nitrocefin hydrolyzed per mg of protein at 10 ug/ml by UV spectrophotometry; summary of the method: as §2
[24] = molecular target: Beta-lactamase (Pseudomonas aeruginosa (strain ATCC 15692 / PAO1 / 1C / PRS 101 / LMG12228)) (UniProt P24735); assay: Activity of ampD, […], ampDh2 and ampG deficient Pseudomonas aeruginosa PAO1 AmpC assessed as nitrocefin hydrolyzed per mg of protein at 1 ug/ml by UV spectrophotometry; summary of the method: as §2
[25] = molecular target: Beta-lactamase (Pseudomonas aeruginosa (strain ATCC 15692 / PAO1 / 1C / PRS 101 / LMG12228)) (UniProt P24735); assay: Activity of ampG deficient Pseudomonas aeruginosa PAK AmpC assessed as nitrocefin hydrolyzed per mg of protein at 25 ug/ml by UV spectrophotometry; summary of the method: as §2
[26] = molecular target: Beta-lactamase (Pseudomonas aeruginosa (strain ATCC 15692 / PAO1 / 1C / PRS 101 / LMG12228)) (UniProt P24735); assay: Activity of ampG deficient Pseudomonas aeruginosa PAK AmpC assessed as nitrocefin hydrolyzed per mg of protein at 10 ug/ml by UV spectrophotometry; summary of the method: as §2
[27] = molecular target: Beta-lactamase (Pseudomonas aeruginosa (strain ATCC 15692 / PAO1 / 1C / PRS 101 / LMG12228)) (UniProt P24735); assay: Activity of ampG deficient Pseudomonas aeruginosa PAK AmpC assessed as nitrocefin hydrolyzed per mg of protein at 1 ug/ml by UV spectrophotometry; summary of the method: as §2
[28] = molecular target: Beta-lactamase AmpC (Enterobacter cloacae) (UniProt P05364); assay: Activity of kanamycin resistant Escherichia coli SNO301-1 AmpC harboring pEC1C carrying ampC, ampR from Enterobacter cloacae at 50 ug/ml assessed as nitrocefin substrate hydrolysis per mg of protein after 2 hrs by UV spectrophotometry
[29] = molecular target: Beta-lactamase AmpC (Enterobacter cloacae) (UniProt P05364); assay: Activity of gentamycin resistant Escherichia coli SNO301-1 AmpC harboring pEC1C carrying ampC, ampR from Enterobacter cloacae at 50 ug/ml assessed as nitrocefin substrate hydrolysis per mg of protein after 2 hrs by UV spectrophotometry
[30] = molecular target: Beta-lactamase AmpC (Enterobacter cloacae) (UniProt P05364); assay: Activity of tetracycline resistant Escherichia coli SNO301-1 AmpC harboring pEC1C carrying ampC, ampR from Enterobacter cloacae at 50 ug/ml assessed as nitrocefin substrate hydrolysis per mg of protein after 2 hrs by UV spectrophotometry

Beta-lactamase (Pseudomonas aeruginosa (strain ATCC 15692 / PAO1 / 1C / PRS 101 / LMG12228)), sequence (P24735 27-397 limits assumed): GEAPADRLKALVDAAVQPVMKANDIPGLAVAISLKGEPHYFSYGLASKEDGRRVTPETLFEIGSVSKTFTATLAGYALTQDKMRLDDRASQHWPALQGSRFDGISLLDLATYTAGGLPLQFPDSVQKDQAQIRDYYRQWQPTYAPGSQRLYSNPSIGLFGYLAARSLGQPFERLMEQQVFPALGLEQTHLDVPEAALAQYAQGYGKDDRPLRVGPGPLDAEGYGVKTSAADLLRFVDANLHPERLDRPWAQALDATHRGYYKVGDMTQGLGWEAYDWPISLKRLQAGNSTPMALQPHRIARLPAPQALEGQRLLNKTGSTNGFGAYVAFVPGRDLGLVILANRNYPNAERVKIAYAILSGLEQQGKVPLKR
Beta-lactamase AmpC (Enterobacter cloacae), sequence (P05364 whole entry, looked up): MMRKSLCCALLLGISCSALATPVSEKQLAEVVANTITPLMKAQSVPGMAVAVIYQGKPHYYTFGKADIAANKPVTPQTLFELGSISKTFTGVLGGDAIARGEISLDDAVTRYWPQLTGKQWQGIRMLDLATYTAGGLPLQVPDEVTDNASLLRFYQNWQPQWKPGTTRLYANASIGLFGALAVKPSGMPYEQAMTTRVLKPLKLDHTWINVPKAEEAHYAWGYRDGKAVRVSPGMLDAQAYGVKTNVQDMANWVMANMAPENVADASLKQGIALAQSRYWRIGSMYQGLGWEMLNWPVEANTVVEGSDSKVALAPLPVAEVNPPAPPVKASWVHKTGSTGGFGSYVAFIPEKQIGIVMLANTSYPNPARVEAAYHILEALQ

## CO[C@@]1(NC(=O)Cc2cccs2)C(=O)N2C(C(=O)O)=C(COC(N)=O)CS[C@@H]21
[1]
  Activity: 0 nmol/min
[2]
  Activity: 1300 nmol/min
[3]
  Activity: 0 nmol/min
[4]
  Activity: 3440 nmol/min
[5]
  Activity: 879 nmol/min
[6]
  Activity: 1220 nmol/min
[7]
  Activity: 2570 nmol/min
[8]
  Activity: 0 nmol/min
[9]
  Activity: 8130 nmol/min
[10]
  Activity: 36 nmol/min
[11]
  Activity: 165 nmol/min
[12]
  Activity: 372 nmol/min
[13]
  Activity: 152 nmol/min
[14]
  Activity: 747 nmol/min
[15]
  Activity: 1070 nmol/min
[16]
  Activity: 2980 nmol/min
[17]
  Activity: 3010 nmol/min
[18]
  Activity: 3020 nmol/min
[19]
  Activity: 3 nmol/min
[20]
  Activity: 10 nmol/min
[21]
  Activity: 0 nmol/min
[22]
  Activity: 0 nmol/min
[23]
  Activity: 8 nmol/min
[24]
  Activity: 4 nmol/min
[25]
  Activity: 0 nmol/min
[26]
  Activity: 5 nmol/min
[27]
  Activity: 2 nmol/min
[28]
  Activity: 3600 nmol/min
[29]
  Activity: 3250 nmol/min
[30]
  Activity: 38 nmol/min
